According to ChEMBL document CHEMBL1143558, “Discovery of a novel series of peroxisome proliferator-activated receptor alpha/gamma dual agonists for the treatment of type 2 diabetes and dyslipidemia” (J Med Chem, 2005):

How the values were obtained:
[1] = biological target: T1, Peroxisome proliferator-activated receptor alpha (Homo sapiens, UniProt Q07869); assay: Inhibition of human Peroxisome proliferator activated receptor alpha binding
T1 sequence (Q07869 whole entry): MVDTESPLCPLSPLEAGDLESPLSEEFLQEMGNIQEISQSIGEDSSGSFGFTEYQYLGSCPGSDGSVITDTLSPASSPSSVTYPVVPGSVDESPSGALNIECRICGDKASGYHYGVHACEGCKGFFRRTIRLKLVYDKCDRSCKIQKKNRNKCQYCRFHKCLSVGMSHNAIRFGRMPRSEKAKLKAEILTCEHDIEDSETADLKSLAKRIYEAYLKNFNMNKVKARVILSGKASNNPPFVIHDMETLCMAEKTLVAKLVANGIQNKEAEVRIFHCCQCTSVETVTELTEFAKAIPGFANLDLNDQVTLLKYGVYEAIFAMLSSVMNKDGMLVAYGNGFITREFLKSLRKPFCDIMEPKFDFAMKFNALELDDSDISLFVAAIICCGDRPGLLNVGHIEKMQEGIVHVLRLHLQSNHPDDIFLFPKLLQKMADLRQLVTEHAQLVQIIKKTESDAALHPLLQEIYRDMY

[2] = biological target: T2, Peroxisome proliferator-activated receptor gamma (Homo sapiens, UniProt P37231); assay: Effective concentration against human Peroxisome proliferator activated receptor gamma in Gal4 transactivation assay; Not active at 3 uM
T2 sequence (P37231 whole entry): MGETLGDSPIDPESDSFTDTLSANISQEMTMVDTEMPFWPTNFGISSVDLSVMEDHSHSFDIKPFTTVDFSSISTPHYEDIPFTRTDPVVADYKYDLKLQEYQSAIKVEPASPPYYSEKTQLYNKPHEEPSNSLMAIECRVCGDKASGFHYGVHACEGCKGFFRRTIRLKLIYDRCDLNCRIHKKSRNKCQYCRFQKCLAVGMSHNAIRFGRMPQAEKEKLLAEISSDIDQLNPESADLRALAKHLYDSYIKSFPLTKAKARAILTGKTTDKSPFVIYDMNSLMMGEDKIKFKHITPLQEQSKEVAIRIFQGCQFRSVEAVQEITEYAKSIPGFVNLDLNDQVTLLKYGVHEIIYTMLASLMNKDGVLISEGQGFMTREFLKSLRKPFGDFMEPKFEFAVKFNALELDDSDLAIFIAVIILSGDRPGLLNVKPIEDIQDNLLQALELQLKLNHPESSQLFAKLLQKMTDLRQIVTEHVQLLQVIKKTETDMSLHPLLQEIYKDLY
How it was run: (§1)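 Chimeric GAL4-hPPARα or GAL4-hPPARγ transactivation assay in transiently transfected COS-1 cells. Compounds were titrated up to 3 µM, the highest concentration tested. […] "Not active" means no activity at 3 µM.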

[3] = biological target: T2, Peroxisome proliferator-activated receptor gamma; assay: Inhibition of human Peroxisome proliferator activated receptor gamma binding
[4] = biological target: T1, Peroxisome proliferator-activated receptor alpha; assay: Effective concentration against human Peroxisome proliferator activated receptor alpha in Gal4 transactivation assay; Not active at 3 uM; how it was run: as §1
[5] = biological target: T2, Peroxisome proliferator-activated receptor gamma; assay: Maximal effect against human Peroxisome proliferator activated receptor gamma in Gal4 transactivation assay
How it was run: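 Chimeric GAL4-hPPARγ transactivation assay in transiently transfected COS-1 cells. The response is given as percent at 3 µM, the mean of n = 3.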

[6] = biological target: T1, Peroxisome proliferator-activated receptor alpha; assay: Effective concentration against human Peroxisome proliferator activated receptor alpha in Gal4 transactivation assay
[7] = biological target: T2, Peroxisome proliferator-activated receptor gamma; assay: Effective concentration against human Peroxisome proliferator activated receptor gamma in Gal4 transactivation assay
[8] = biological target: T3, Peroxisome proliferator-activated receptor alpha (Mus musculus, UniProt P23204); assay: Agonist activity against mouse Peroxisome proliferator activated receptor alpha; type: functional
T3 sequence (P23204 whole entry): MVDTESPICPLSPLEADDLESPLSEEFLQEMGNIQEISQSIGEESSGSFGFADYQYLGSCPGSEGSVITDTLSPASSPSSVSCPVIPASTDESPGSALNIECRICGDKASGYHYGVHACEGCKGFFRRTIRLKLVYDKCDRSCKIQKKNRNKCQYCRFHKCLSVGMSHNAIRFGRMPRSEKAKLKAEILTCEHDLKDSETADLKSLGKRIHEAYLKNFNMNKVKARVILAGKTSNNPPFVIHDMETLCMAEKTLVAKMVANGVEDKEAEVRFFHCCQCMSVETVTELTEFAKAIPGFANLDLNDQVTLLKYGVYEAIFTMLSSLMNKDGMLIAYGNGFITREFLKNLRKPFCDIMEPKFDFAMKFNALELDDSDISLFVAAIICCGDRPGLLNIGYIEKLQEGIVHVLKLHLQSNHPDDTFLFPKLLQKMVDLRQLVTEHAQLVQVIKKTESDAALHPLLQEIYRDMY
How it was run: (§2)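 Chimeric GAL4 fusions carrying the PPARα receptor from dog, hamster or mouse, constructed like the human transactivation assay. Run in transiently transfected COS-1 cells, with agonist activity read as EC50.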

[9] = biological target: T4, Peroxisome proliferator-activated receptor alpha (Canis lupus familiaris, UniProt Q95N78); assay: Agonist activity against dog Peroxisome proliferator activated receptor alpha; type: functional; how it was run: as §2
T4 sequence (Q95N78 whole entry): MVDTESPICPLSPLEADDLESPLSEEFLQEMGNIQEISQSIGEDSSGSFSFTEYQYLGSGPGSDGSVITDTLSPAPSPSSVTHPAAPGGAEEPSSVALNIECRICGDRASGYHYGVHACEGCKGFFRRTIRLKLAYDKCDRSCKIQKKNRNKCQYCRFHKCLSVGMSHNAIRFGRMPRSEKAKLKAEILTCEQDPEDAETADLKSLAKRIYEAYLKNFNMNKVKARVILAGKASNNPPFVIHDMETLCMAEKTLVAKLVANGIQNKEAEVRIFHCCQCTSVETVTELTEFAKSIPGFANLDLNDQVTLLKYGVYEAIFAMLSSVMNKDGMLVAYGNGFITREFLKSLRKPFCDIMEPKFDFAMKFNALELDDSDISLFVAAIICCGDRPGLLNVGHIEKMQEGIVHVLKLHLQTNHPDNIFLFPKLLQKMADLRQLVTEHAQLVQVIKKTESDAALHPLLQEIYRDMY

Structure (SMILES)	IC50 [1]	EC50 [2]	IC50 [3]	EC50 [4]	Emax [5]	EC50 [6]	EC50 [7]	EC50 [8]	EC50 [9]
CCCc1cc2c(C(F)(F)F)noc2c(CCC)c1OC(C)C(=O)O (configuration not stated)	1030 nM	–	> 10000 nM	–	21%	620 nM	–	–	–
CCCc1cc(C(=O)CC)cc(CCC)c1OC(C)(C)C(=O)O	480 nM	–	1220 nM	–	–	10 nM	1300 nM	–	–
CCCc1cc2c(OC)noc2c(CCC)c1OC(C)(C)C(=O)O	1510 nM	–	1620 nM	–	–	60 nM	1100 nM	–	–
CCCc1cc2c(C(F)(F)F)noc2c(CCC)c1OC(C)(C)C(=O)O	230 nM	–	1580 nM	–	25%	300 nM	–	180 nM	550 nM
CCCc1cc2c(C(F)(F)F)noc2c(CCC)c1OC(C)(CC)C(=O)O (configuration not stated)	100 nM	–	> 15000 nM	–	26%	750 nM	–	–	–

Results, then the compound that gave them:

IC50 [1]	EC50 [2]	IC50 [3]	EC50 [4]	Emax [5]	EC50 [6]	EC50 [7]	EC50 [8]	EC50 [9]	Structure (SMILES)
> 50000 nM	Not Active	> 15000 nM	Not Active	–	–	–	–	–	CCCc1cc2c(C(F)(F)F)noc2c(CCC)c1OCC(C)(C)C(=O)O
> 10000 nM	Not Active	> 10000 nM	Not Active	–	–	–	–	–	CCCc1c(OC(C)(C)C(=O)O)ccc2c(C(F)(F)F)noc12
35000 nM	–	–	–	–	15000 nM	–	–	–	CC(C)(Oc1ccc(C(=O)c2ccc(Cl)cc2)cc1)C(=O)O [FENOFIBRIC ACID]
